For one test, the system named is Akt. Nature of the test: Western blot analysis of cytosolic Hsp90-dependent client protein Akt. It counts as cell-based. Particulars: geldanamycin 0.5 μM, 24 h; all cell lines. An outline of the steps:
(§1)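 MDA-MB-231 and PC3-MM2 (DMEM), SK-MEL-28 (EMEM) or A549 (F-12K) cells, each in medium with 10% FBS and penicillin/streptomycin, were seeded at 100,000 cells/mL and grown 24 h at 37°C, 5% CO2. Cells were then treated with test compound, geldanamycin (0.5 μM) or DMSO vehicle for 24 h. Cold-PBS harvest, lysis with protease inhibitors, BCA-equalised protein, reducing 10% gels, PVDF, HRP chemiluminescence; actin loading control.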
On the technique in general: Immunoblotting shows a protein as a band on a membrane.

For the next test, the system named is Hsp70. Nature of the test: Western blot analysis of Hsp70 induction. Particulars: geldanamycin 0.5 μM, 24 h; all cell lines. In kind it is cell-based. An outline of the steps: as §1

Results on one molecule are retold here after publication PMC5722212 (Chemistry (Weinheim an der Bergstrasse, Germany), 2017).

Consider `COC1=C2C[C@@H](C)C[C@H](OC)[C@H](O)[C@@H](C)/C=C(\C)[C@H](OC(N)=O)[C@@H](OC)/C=C\C=C(/C)C(=O)NC(=CC1=O)C2=O` [geldanamycin], for which, in the test on Akt, the “degradation of Akt” value was “induced the degradation of Akt”. In the test on Hsp70, the “levels of Hsp70” value is listed as “increased the levels of Hsp70”.
